Compound activity: PubChem BioAssay, several laboratories
This is a sample that favours compounds with a hit; in the whole collection about 4.8% have one here.
RORa activator: activators of human nuclear receptor RORA; CHO-K1 Gal4-RORA LBD luciferase reporter, luminescence; percent increase over mock-subtracted basal signal; activation, % at 10 µM; 1.5% of 65,000 active;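 active means activation above the mean of all tested compounds plus 3 SD, cut at about 49% in these data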
Target sequence (P35398 whole entry, looked up, the tested form may be a part): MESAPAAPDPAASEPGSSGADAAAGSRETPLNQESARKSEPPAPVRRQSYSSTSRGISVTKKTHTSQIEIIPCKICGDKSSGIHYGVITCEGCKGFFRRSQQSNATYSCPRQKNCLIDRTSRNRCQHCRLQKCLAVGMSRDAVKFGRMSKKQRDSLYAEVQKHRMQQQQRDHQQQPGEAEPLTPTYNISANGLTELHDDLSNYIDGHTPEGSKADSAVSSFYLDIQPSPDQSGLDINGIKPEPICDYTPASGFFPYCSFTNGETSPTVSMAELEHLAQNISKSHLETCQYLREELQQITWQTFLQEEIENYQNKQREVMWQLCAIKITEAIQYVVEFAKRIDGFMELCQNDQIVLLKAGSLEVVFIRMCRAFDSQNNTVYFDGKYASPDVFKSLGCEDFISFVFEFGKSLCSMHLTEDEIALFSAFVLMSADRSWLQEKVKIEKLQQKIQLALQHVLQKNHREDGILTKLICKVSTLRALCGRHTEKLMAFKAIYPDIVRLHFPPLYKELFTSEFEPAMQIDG
SF1 activator: activates the human nuclear receptor SF-1; Q13285; AID 522; CHO-K1 Gal4-SF-1 LBD luciferase reporter; % increase over DMSO SF-1-specific signal; 1.9% of 65,000 active; activation, % at 10 µM;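 active means activation above the mean activation of all tested compounds plus 3 SD, cut at about 50% in these data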
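material = CHO-K1 cells with Gal4–hSF-1 LBD chimera plus Gal4-driven luciferase | compound = 10 µM single point, 1% DMSO | incubation = 20 h compound exposure at 37 °C after 1 h cell settling | measured by = SteadyLite luciferase luminescence | evaluation = percent activation relative to DMSO median and mock-transfected background | control set = DMSO negative control and −SF1 background wells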
ERb SRC1 inh: blocks coactivator binding to human estrogen receptor beta; Q92731; TR-FRET ER-beta LBD / SRC1-Cy5 peptide binding; receptor agonist-loaded with 1 µM estradiol; inhibition, % at 25.6 µM; 1.3% of 86,000 active;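 active means compounds whose percent inhibition of the receptor-coactivator binding signal exceeds about 50% in the single-dose screen, limit read from the data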
ERa coact pot: enhances coactivator binding to human estrogen receptor alpha. coactivator binding (% of control), % at 25.6 µM. TR-FRET ERalpha-LBD/SRC-Cy5 coactivator binding, 2 h; 100 = basal binding, no effect. P03372. 1.3% of 86,000 active. AID 639; in the data active means activity above about 200%;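 further: binding measured in presence of low estradiol as agonist stimulus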
ERa SRC1 inh: ER-alpha (human) coactivator binding inhibition; TR-FRET ER-alpha LBD / SRC-1 peptide, estradiol-bound; inhibition, % at 25.6 µM; 1.7% of 86,000 active; in the data active means inhibition above about 50%
PTK2B oligo ant: antagonists of human Pyk2 oligomerization. Q14289. Q293 cells, Pyk2 FERM NanoBiT luminescence; hits give low values. z-score (the deposit names both 25 µM and 10 µM). 0.83% of 99,000 active. AID 1347419;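 active means Z-score of -3 or lower, scaled per plate to the spread of control and sample wells; inactive means z-score above -3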;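 further: negative z-score means lost luminescence so less FERM oligomerization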
Of the large screens only hits and unclear results are named; the others gave an inactive call; [ ] = remark or other dose.

Cc1cc(C)n(-c2cc(N3CCN(C(=O)c4cccc(F)c4)CC3)ccc2[N+](=O)[O-])n1	none (no result: RORa activator, SF1 activator, ERb SRC1 inh, ERa coact pot, ERa SRC1 inh)
Cc1cc(C)c2cc3c(ccn3C3OC[C@H](O)[C@H](O)[C@H]3O)cc2n1 (some centres not stated)	ERb SRC1 inh 52[fluorescence artefact?]
COc1ccc(C(=O)NCC(=O)OCC(=O)Nc2cc(OC)ccc2OC)cc1	none (no result: RORa activator, SF1 activator, ERb SRC1 inh, ERa coact pot, ERa SRC1 inh)
COc1ccc(NS(=O)(=O)c2cc([N+](=O)[O-])ccc2N/N=C\c2c(C)[nH]c3ccccc23)cc1	none (no result: RORa activator, SF1 activator, ERb SRC1 inh, ERa coact pot, ERa SRC1 inh)
COc1ccccc1CN1C(=O)c2ccncc2C1=O	ERb SRC1 inh 71[fluorescence artefact?]
CC1(C)CC(=O)C2=C(C1)OC(N)=C(C#N)C2Cc1ccccc1 (configuration not stated)	none
Cc1ccccc1NC(=O)Cn1cnc2c(oc3ccccc32)c1=O	none
CN1Cc2cc(C(=O)c3cc(Cl)cc(CSc4ncccn4)c3O)cnc2NC1=O	ERa SRC1 inh 56 (no result: PTK2B oligo ant)
Cc1cc(-c2nnc3sc(-c4ccc(Cl)cc4Cl)nn23)n[nH]1	ERa coact pot 360
COc1ccc(-c2cc(N)n(S(=O)(=O)c3ccc(F)cc3)n2)cc1OC	none (no result: RORa activator, SF1 activator, PTK2B oligo ant)
COc1ccc(N2CSC3=C(C#N)C(c4cc(OC)c(OC)cc4OC)CC(=O)N3C2)c(OC)c1 (configuration not stated)	ERa SRC1 inh 55[fluorescence artefact?] (no result: PTK2B oligo ant)
CC(=O)c1sc(Nc2nc3ccc(F)cc3s2)nc1C	SF1 activator 53
COc1ccc(-n2ncc3c(NCCCN4CCOCC4)ncnc32)cc1	SF1 activator 53
C=CCn1c(C)cc(C(=O)CSc2nc3ccccc3[nH]2)c1C	none (no result: RORa activator, SF1 activator)
CCCCNS(=O)(=O)c1ccc2nc(SCC(=O)c3ccc(C#N)cc3)[nH]c2c1	ERa coact pot 279
Cc1ccc(NC(=O)Nc2nc(-c3ccc(C)s3)cs2)cc1	none (no result: RORa activator, SF1 activator, ERb SRC1 inh, ERa coact pot, ERa SRC1 inh)
Cc1snc2sc(C(=O)c3ccc(Br)cc3)c(N)c12	ERb SRC1 inh 52, ERa SRC1 inh 71 (no result: RORa activator, SF1 activator)
Cn1c(-c2cccc(OCc3ccccc3)c2)nc2c1c(=O)[nH]c(=O)n2Cc1ccccc1	none (no result: RORa activator, SF1 activator, ERb SRC1 inh, ERa coact pot, ERa SRC1 inh)
CC(=O)c1cccc(NC(=O)CSc2nnc(-c3ccc(S(=O)(=O)N4CCCC4)cc3)o2)c1	ERa coact pot 261
c1ccc(C2=Nn3c(nnc3-c3cc(-c4ccccc4)n[nH]3)SC2)cc1	PTK2B oligo ant -3.3
COC(=O)C1C(=O)C2=C(CC1C)NC(C)=C(C(=O)OCCOc1ccccc1)C2c1ccc(C)o1 (configuration not stated)	PTK2B oligo ant -3.9
CCCc1cc2c(=O)c(-c3ccccn3)coc2cc1OC	RORa activator 54, SF1 activator 76, ERa coact pot active[fluorescence artefact?]
C=CCNc1nc2ccccc2nc1NS(=O)(=O)c1cccs1	none
CC(=O)N1CCc2cc(S(=O)(=O)NCCC(=O)NC3CCCc4ccccc43)ccc21 (configuration not stated)	none
O=C(Nc1sc2c(c1C(=O)O)CCC2)c1ccccc1	ERb SRC1 inh 76, ERa SRC1 inh 79[fluorescence artefact?] (no result: RORa activator, SF1 activator)
COc1ccc(-n2nnnc2SCc2nc3ccccc3s2)cc1	none (no result: RORa activator, SF1 activator)
Cc1cc(NC(=O)c2ccccc2F)n(-c2nc3ccccc3[nH]2)n1	ERb SRC1 inh 52[fluorescence artefact?], ERa SRC1 inh 53[fluorescence artefact?]
CCOC(=O)C1=C(C)NC(C)=C(C(=O)OCC)C1c1sccc1C	PTK2B oligo ant -3.33 (no result: RORa activator, SF1 activator, ERb SRC1 inh, ERa coact pot, ERa SRC1 inh)
Cc1ccnc(NC(=O)c2ccc(N3C(=O)CCC3=O)cc2)c1	ERa coact pot 224.3 (no result: RORa activator, SF1 activator)
Cc1c(Br)c([N+](=O)[O-])nn1C(C)C(=O)Nc1c(C)n(C)n(-c2ccccc2)c1=O (configuration not stated)	none (no result: RORa activator, SF1 activator, ERb SRC1 inh, ERa coact pot, ERa SRC1 inh)
O=C(Nc1sc2c(c1C(=O)O)CCC2)c1cccs1	none
N#Cc1cc2ccccc2nc1SCc1ccccn1	RORa activator 71, SF1 activator 67
Cc1cc(C(=O)CSc2nnc(-c3ccccc3)n2C)c(C)n1C	none
O=C(NCc1ccco1)C(c1cccnc1)N(C(=O)Cn1nnc2ccccc21)c1ccc(F)cc1 (configuration not stated)	none
CCOC(=O)C1=C(C)NC(C)=C(C(=O)OCC)C1c1ccc(O)cc1	none
O=C(Nc1ccc2oc(-c3ccccc3F)nc2c1)c1ccc2c(c1)OCCO2	RORa activator 61, PTK2B oligo ant -3.1 (no result: ERb SRC1 inh, ERa coact pot, ERa SRC1 inh)
O=C(Nc1cccnc1)c1cccnc1	none
Cc1ccccc1NC(=O)CC1SCCNC1=O (configuration not stated)	none
CN(C)c1ccc(NC(=O)Nc2cccc(Cl)c2)cc1	SF1 activator 64.2
CC(=O)/C=C(\C)Nc1ccc(-c2cnc(-c3ccccc3)o2)cc1	RORa activator 88.2, SF1 activator 56.7
CCCC1C(C(=O)OCC)=C(C)NC(C)=C1C(=O)OCC	PTK2B oligo ant -3.07
O=C(CSc1nnc(-c2cccnc2)o1)Nc1ccccn1	SF1 activator 76
CC(=O)O[C@@H]1[C@@H](OC(C)=O)[C@H](n2ccc3cc([N+](=O)[O-])ccc32)OC[C@@H]1OC(C)=O	none (no result: RORa activator, SF1 activator)
O=c1cc(CN2CCN(c3ccccc3)CC2)c2cc(O)c(-c3ccccc3)cc2o1	ERa SRC1 inh 79[fluorescence artefact?]
Nc1nonc1-c1noc(N2CCCCC2)n1	SF1 activator 54
COC(=O)c1ccc(CSc2nnc(SCc3ccc(C(=O)OC)o3)s2)o1	none
COCCCn1c(Cc2csc(Nc3cccc(Cl)c3)n2)nnc1SCC(=O)OC	ERb SRC1 inh 61[fluorescence artefact?]
O=c1oc2ccc3ccccc3c2cc1-c1nc2ccccc2o1	ERa SRC1 inh 51[fluorescence artefact?] (no result: RORa activator, SF1 activator)
Cc1nn(-c2ccccc2)c2sc(C(=O)OCc3nnc(-c4ccccc4)o3)cc12	none
C=CCc1c(C)nc(SCC(=C)C)[nH]c1=O	none (no result: RORa activator, SF1 activator)
COc1cc2c(cc1OC)C(c1ccc(-c3cc(Cl)ccc3Cl)o1)=NCC2	ERa coact pot 253[fluorescence artefact?] (no result: RORa activator, SF1 activator)
CN(C)CCNc1ncnc2c1cnn2-c1ccc(Cl)cc1	SF1 activator 73 (no result: PTK2B oligo ant)
